ChEMBL document CHEMBL4808187, “Antiarrhythmic Hit to Lead Refinement in a Dish Using Patient-Derived iPSC Cardiomyocytes” (J Med Chem, 2021)
Activity calls are given as the source filed them. The rule behind the calls is not given here.

Legend:
[1] = (§1) Antiarrhythmic activity in patient-derived hiPSC-CMs carrying LQT3 mutation assessed as cessation dose for cell beating; type: functional, Homo sapiens, iPSC-CM
[2] = Antiarrhythmic activity in patient-derived hiPSC-CMs carrying LQT3 mutation assessed as shortening of action potential duration; type: functional, Homo sapiens; settings: ipsc-cm
iPSC-CM [3] = assay: (§2) Antiarrhythmic activity in patient-derived hiPSC-CMs carrying LQT3 mutation assessed as fold shortening of action potential duration relative to control; type: functional; settings: Homo sapiens
iPSC-CM [4] = assay: (§3) Antiarrhythmic activity in patient-derived hiPSC-CMs carrying LQT3 mutation assessed as shortening dose of action potential; type: functional; settings: Homo sapiens
[5] = Antiarrhythmic activity in hiPSC-CMs assessed as cessation dose of cell beating; settings: human, ipsc-cm
[6] = Antiarrhythmic activity in hiPSC-CMs assessed as dose for induction of early after depolarizations; settings: human, ipsc-cm
[7] = Antiarrhythmic activity in hiPSC-CMs assessed as fold prolongation of action potential relative to control; settings: human, ipsc-cm
[8] = Inhibition of sodium channel (unknown origin) expressed in HEK cells assessed as reduction in late inward sodium current by automated patch clamp method; type: cell-based; settings: Homo sapiens, HEK293
[9] = Inhibition of sodium channel (unknown origin) expressed in HEK cells assessed as reduction in peak sodium current by automated patch clamp method; type: cell-based; settings: Homo sapiens, HEK293
[10] = Inhibition of potassium channel (unknown origin) expressed in CHO cells assessed as reduction in potassium current by automated patch clamp method; type: cell-based
Homo sapiens = organism: Homo sapiens; assay: Selectivity index, ratio of IC50 for potassium channel (unknown origin) expressed in CHO cells assessed as reduction in potassium current to IC50 for sodium channel (unknown origin) expressed in HEK cells assessed as reduction in late inward sodium current
iPSC-CM [11] = assay: as §1; type: functional; settings: Homo sapiens
[12] = Antiarrhythmic activity in hiPSC-CMs assessed as prolongation of action potential; set-up: species or system Homo sapiens, iPSC-CM
[13] = as §2; type: functional, Homo sapiens, iPSC-CM
[14] = as §3; type: functional, Homo sapiens, iPSC-CM
[15] = Potency index, ratio of mexiletine EC50 to test compound EC50 for antiarrhythmic activity in hiPSC-CMs expressing LQT3 mutation assessed as shortening of action potential duration; type: functional, Homo sapiens, iPSC-CM
[16] = Metabolic stability in human liver S9 fraction assessed as compound remaining at 50 uM after 1 hr by HPLC method; type: ADME, subcellular; settings: read-out: Stabilty
How it was run: (§4)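 Human liver microsomes (0.4–0.5 mg protein) or S-9 (1 mg) with 50 μM compound in 50 mM potassium phosphate pH 7.4 plus NADPH-generating system, 37 °C shaking for 0, 7, 15, 30, 60 min; stopped with cold acetonitrile; HPLC C18, isocratic water/acetonitrile with 0.05% TFA, UV 275.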

[17] = Metabolic stability in human liver microsomes assessed as compound remaining at 50 uM after 1 hr by HPLC method; type: ADME, Microsome; settings: read-out: Stabilty; how it was run: as §4
[18] = Metabolic stability in human liver microsomes assessed as half life at 50 uM measured upto 60 mins by HPLC method; type: ADME, Microsome; how it was run: as §4
[19] = Chemical stability in pH 7.4 phosphate buffer assessed as half life at 100 uM by RP-HPLC analysis; type: physicochemical
Cytochrome P450 3A4 = Cytochrome P450 3A4 (Homo sapiens, UniProt P08684); assay: Drug metabolism assessed as human CYP3A4-mediated metabolism per ug protein; type: ADME; settings: recombinant enzyme
Chain of Cytochrome P450 3A4 (P08684 whole entry): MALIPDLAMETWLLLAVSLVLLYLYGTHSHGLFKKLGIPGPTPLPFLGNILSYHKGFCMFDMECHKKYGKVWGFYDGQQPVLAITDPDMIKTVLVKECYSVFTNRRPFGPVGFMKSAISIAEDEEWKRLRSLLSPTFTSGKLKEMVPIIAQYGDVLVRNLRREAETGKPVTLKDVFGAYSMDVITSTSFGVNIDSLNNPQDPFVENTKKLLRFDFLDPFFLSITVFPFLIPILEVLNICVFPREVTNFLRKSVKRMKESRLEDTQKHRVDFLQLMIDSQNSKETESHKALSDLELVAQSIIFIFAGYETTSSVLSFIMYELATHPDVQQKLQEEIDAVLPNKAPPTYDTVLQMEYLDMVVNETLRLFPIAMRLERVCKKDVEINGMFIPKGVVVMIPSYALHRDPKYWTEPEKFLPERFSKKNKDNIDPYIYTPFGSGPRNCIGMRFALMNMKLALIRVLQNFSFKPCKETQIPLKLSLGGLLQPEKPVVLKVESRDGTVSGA

Cytochrome P450 3A5 = Cytochrome P450 3A5 (Homo sapiens, UniProt P20815); assay: Drug metabolism assessed as human CYP3A5-mediated metabolism per ug protein; type: ADME; settings: recombinant enzyme
Chain of Cytochrome P450 3A5 (P20815 whole entry): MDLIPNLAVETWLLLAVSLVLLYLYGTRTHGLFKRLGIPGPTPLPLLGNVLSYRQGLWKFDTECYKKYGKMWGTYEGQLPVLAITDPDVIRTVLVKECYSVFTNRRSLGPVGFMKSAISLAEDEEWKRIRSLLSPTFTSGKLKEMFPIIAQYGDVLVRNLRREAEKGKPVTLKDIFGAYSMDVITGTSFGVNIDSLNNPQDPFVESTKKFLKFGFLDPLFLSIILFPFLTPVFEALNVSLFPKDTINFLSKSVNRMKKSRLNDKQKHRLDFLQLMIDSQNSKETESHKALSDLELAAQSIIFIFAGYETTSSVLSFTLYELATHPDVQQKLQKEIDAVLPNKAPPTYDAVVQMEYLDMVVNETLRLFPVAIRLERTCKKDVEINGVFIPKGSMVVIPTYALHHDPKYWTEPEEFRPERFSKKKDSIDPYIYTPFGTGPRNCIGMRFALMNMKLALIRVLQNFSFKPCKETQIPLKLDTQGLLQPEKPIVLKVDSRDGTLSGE

Cytochrome P450 2D6 = Cytochrome P450 2D6 (Homo sapiens, UniProt P10635); assay: Drug metabolism assessed as human CYP2D6-mediated metabolism per ug protein; type: ADME; settings: recombinant enzyme
Chain of Cytochrome P450 2D6 (P10635 whole entry): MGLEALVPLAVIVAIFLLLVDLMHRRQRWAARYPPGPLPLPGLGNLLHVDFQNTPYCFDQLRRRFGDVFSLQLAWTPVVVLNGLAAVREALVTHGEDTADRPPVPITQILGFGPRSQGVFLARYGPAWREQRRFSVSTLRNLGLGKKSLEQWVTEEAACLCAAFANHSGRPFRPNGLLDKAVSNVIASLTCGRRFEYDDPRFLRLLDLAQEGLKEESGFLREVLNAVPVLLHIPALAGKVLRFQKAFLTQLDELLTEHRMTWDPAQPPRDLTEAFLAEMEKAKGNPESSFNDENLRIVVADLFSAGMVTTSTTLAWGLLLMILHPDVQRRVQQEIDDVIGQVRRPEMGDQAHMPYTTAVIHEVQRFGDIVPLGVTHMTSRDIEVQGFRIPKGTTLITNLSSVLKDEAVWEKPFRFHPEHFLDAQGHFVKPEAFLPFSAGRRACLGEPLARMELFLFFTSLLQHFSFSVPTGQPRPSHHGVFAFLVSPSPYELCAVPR

[20] = Chemical stability in pH 3 phosphate buffer assessed as half life at 100 uM by RP-HPLC analysis; type: physicochemical
[21] = Homo sapiens, iPSC-CM, read-out: EC50

Row | Compound | IC50 [8] [µM] | IC50 [9] [µM] | IC50 [10] [µM] | Activity [1] [µM] | EC50 [2] | Activity (iPSC-CM [4]) | Activity [5] | Activity [6] | Ratio IC50 (Homo sapiens) | EC50 ([2]; read-out: EC50) [µM] | fold change (FC) [13] | Activity [14] [µM] | EC50 ([12]; ipsc-cm) | further results
1 | COCCNC(COc1cc(C)cc(C)c1)c1ccccc1.Cl (centres undefined) | 0.753 | 38 | 5.1 | 200 | Not Active | inactive | 200 µM | Not Active | 6.8 |  |  |  |  | fold change (FC) (iPSC-CM [3]): inactive; Activity [7]: Not Active
2 | COc1ccccc1OCC(C)N.Cl (centres undefined) |  |  |  |  | Not Active | inactive | Not Active | 133 µM |  |  |  |  |  | Activity (iPSC-CM [11]): inactive; fold change (FC) (iPSC-CM [3]): inactive; EC50 [12, 21]: 97.8 µM
3 | Cc1cccc(C)c1OCC(C)NC(=O)c1ccccc1.Cl (centres undefined) |  |  |  | 133 |  |  | 66 µM | Not Active |  | 133 | 1.45 | 66 | Not Active | Ratio EC50 [15]: 9
4 | Cl.OCCNC(COc1cc(C(F)(F)F)cc(C(F)(F)F)c1)c1ccccc1 (centres undefined) | 1.02 | 45.1 | 16.8 | 22 | Not Active |  | 66 µM | Not Active | 16.5 |  | 1.5 | 7.4 |  | Activity [7]: Not Active
5 | Cc1ccccc1OC[C@@H](N)c1ccccc1.Cl |  |  |  |  |  |  |  |  |  |  |  |  |  | remaining at 1 h, 50 µM [16]: > 95%; half-life at 50 µM [18]: 0.0944 days
6 | Cc1ccc(C(N)COc2c(C)cccc2C)cc1.Cl (centres undefined) |  |  |  | 66 | Not Active |  | 66 µM | Not Active |  |  | 1.588 | 22 | Not Active | Ratio EC50 [15]: 7
7 | Cc1cccc(C)c1OCC(N)c1ccc(C(F)(F)F)cc1.Cl (centres undefined) |  |  |  | 66 |  |  | 66 µM | Not Active |  | 1.4 | 1.48 | 22 | Not Active | Ratio EC50 [15]: 7
8 | CC(=O)NC(C)COc1c(C)cccc1C.Cl (centres undefined) |  |  |  |  | Not Active | inactive | Not Active | Not Active |  |  |  |  | Not Active | Activity (iPSC-CM [11]): inactive; fold change (FC) (iPSC-CM [3]): inactive
9 | Cc1cccc(C)c1OCC(C)NCCc1ccccc1.Cl (centres undefined) |  |  |  | 7.4 | Not Active |  | 133 µM | 22 µM |  |  | 1.706 | 2.5 |  | EC50 [12, 21]: 2.5 µM; Ratio EC50 [15]: 28
10 | Cc1cccc(C)c1OCC(C)Nc1ccccc1.Cl (centres undefined) |  |  |  |  | Not Active | inactive | Not Active | Not Active |  |  |  |  | Not Active | Activity (iPSC-CM [11]): inactive
11 | COc1ccc(C(N)COc2c(C)cccc2C)cc1.Cl (centres undefined) |  |  |  | 66 | Not Active |  | 66 µM | Not Active |  |  | 1.425 | 7.4 | Not Active | Ratio EC50 [15]: 7
12 | Cc1ccccc1OCC(N)c1ccccc1.Cl (racemic) |  |  |  |  |  |  |  |  |  |  |  |  |  | half-life at 100 µM [19]: > 30 days; half-life at 100 µM [20]: > 15 days
13 | CCNC(COc1cccc(C)c1C)c1ccccc1.Cl (centres undefined) |  |  |  | 22 | Not Active | inactive | 133 µM | Not Active |  |  |  |  |  | fold change (FC) (iPSC-CM [3]): inactive; Activity [7]: Not Active
14 | CCCNC(COc1cccc(C)c1C)c1ccccc1.Cl (centres undefined) |  |  |  | 133 | Not Active | inactive | Not Active | Not Active |  |  |  |  |  | fold change (FC) (iPSC-CM [3]): inactive; Activity [7]: Not Active
15 | CCNC(C)COc1c(C)cccc1C.Cl (centres undefined) |  |  |  |  | Not Active | inactive | Not Active | 133 µM |  |  |  |  |  | Activity (iPSC-CM [11]): inactive; EC50 [12, 21]: 21.5 µM

Second part, led by results:

Row | IC50 [8] [µM] | IC50 [9] [µM] | IC50 [10] [µM] | Compound | Activity [1] [µM] | EC50 [2] | Activity (iPSC-CM [4]) | Activity [5] | Activity [6] | Ratio IC50 (Homo sapiens) | EC50 ([2]; read-out: EC50) [µM] | fold change (FC) [13] | Activity [14] [µM] | EC50 ([12]; ipsc-cm) | further results
16 |  | 128 | 54.3 | Cc1cccc(C)c1OC[C@H](C)N [(S)-MEXILETINE] |  |  |  | Not Active | 200 µM |  | 0.8 |  | 22 |  | Activity (iPSC-CM [11]): inactive; remaining at 1 h, 50 µM [16]: > 95%; remaining at 1 h, 50 µM [17]: > 95%
17 | 0.2 | 20.1 | 6.2 | Cc1cc(C)cc(OCC(N)c2ccccc2)c1.Cl (racemic) | 66 |  |  | 66 µM | Not Active | 31 | < 0.8 | 1.279 | 7.4 | Not Active | half-life at 100 µM [19]: > 30 days; Drug metabolism (Cytochrome P450 3A4): Metabolite_Notdetected; Drug metabolism (Cytochrome P450 3A5): Metabolite_Notdetected; Drug metabolism (Cytochrome P450 2D6): 6.9 pmol/min
18 | 17.3 | 154 | 49.3 | Cc1cc(C)cc(OCC(C)N)c1.Cl (centres undefined) | 200 |  |  | Not Active | Not Active | 2.84 | 4.5 | 1.232 | 66 |  | EC50 [12, 21]: 7.7 µM
19 | 10 | 76.8 | 45.8 | Cc1cc(C)cc(OCC(N)C2CC2)c1.Cl (centres undefined) | 200 |  |  | 200 µM | 66 µM | 4.6 | 2.06 | 1.15 | 22 |  | fold change (FC) [7]: 2.12
20 | 1.03 | 10.9 | 9.2 | Cc1cccc(OCC(N)c2ccccc2)c1C.Cl (centres undefined) | 66 | Not Active |  | 133 µM | Not Active | 8.9 |  | 1.406 | 22 | Not Active | 
21 |  | 129 | 84 | Cc1cccc(C)c1OC[C@@H](C)N [(R)-MEXILETINE] |  |  |  | Not Active | 200 µM |  | 0.96 |  | 7.4 |  | Activity (iPSC-CM [11]): inactive; remaining at 1 h, 50 µM [16]: > 95%; remaining at 1 h, 50 µM [17]: > 95%
22 | 7.4 | 130 | 30.1 | Cc1cccc(C)c1OCC(N)C1CC1.Cl (centres undefined) | 200 |  |  | Not Active | 66 µM | 4.1 | 0.8 | 1.162 | 22 |  | EC50 [12, 21]: 8 µM; fold change (FC) [7]: 2.805
